# Experimental data from different studies.
# Lines come from different studies, so protocols differ.
# Target: Protein kinase C delta type (PRKCD, Homo sapiens, UniProt Q05655)
SMILES,test,conditions,endpoint,result
C[C@@]1(Cc2ccc(C#N)cc2)C(=O)N(c2cc(Cl)cc(Cl)c2)c2ncc(C(=O)NC3(c4nc(C5CCC5)no4)CC3)n21,"cell-free assay, competition with immobilised ligand",1 µM,remaining binding,100%
Cc1ccc(C(=O)Nc2ccc(CN3CCN(C)CC3)c(C(F)(F)F)c2)cc1C#Cc1cnc2cccnn12,enzyme activity,23.5 nM,remaining activity,64%
CC(C)c1ccc(NC(=O)c2cccs2)c(-c2nc3ccccc3[nH]c2=O)c1,"enzyme activity, inhibitor",1 µM,activity vs control,104%
Cc1ccc(NC(=O)c2ccc(C)c(C(F)(F)F)c2)cc1C#Cc1nn(C2CCC(O)CC2)c2ncnc(N)c12 (stereo not shown),cell-free assay,10 µM,remaining signal,96%
CCCOc1ccc(OC)c(F)c1C(=O)c1ccc(C(=O)N[C@@H]2CNC[C@H]2NC(=O)c2ccc3[nH]ncc3c2)cc1,"enzyme activity, inhibitor",0.75 µM,remaining activity,68%
CC/C(=N\NC(=O)NCc1cccc(O)c1)c1ccc(O)c(C)c1O,"enzyme activity, inhibitor",0.1 µM,inhibition,24.6%
O=C(O)[C@H]1[C@H](Cn2nnc3ccccc3c2=O)CC[C@@H]1C(=O)c1ccc(OCCC2CCOCC2)cc1,"cell-free assay, competition with immobilised ligand",1 µM,remaining binding,100%
Nc1ncnc2occ(-c3ccc(NC(=O)Nc4cc(C(F)(F)F)ccc4F)cc3)c12,cell-free assay,20 µM,remaining signal,14%
CNC(=O)c1cc(Oc2ccc(NC(=O)Nc3ccc(Cl)c(C(F)(F)F)c3)cc2)ccn1,"enzyme activity, inhibitor",10 µM,inhibition,-6%
O=C(Nc1cnn(-c2csc(C(=O)NC3COC3)c2)c1)Nc1ccccc1Cl,"enzyme activity, inhibitor",5 µM,remaining activity,112%
N#Cc1ccc(Nc2ccc3[nH]c(=O)[nH]c3c2)c(Cl)c1,"cell-free assay, competition with immobilised ligand",1 µM,remaining binding,100%
Oc1ccc(-c2nc(-c3ccncc3)c(-c3ccc(F)cc3)[nH]2)cc1,cell-free assay,0.5 µM,remaining signal,99.3%
CCN(CC)c1ccc(C2=NNC(=O)CC2C)cc1[N+](=O)[O-] (stereo not shown),"enzyme activity, inhibitor",10 µM,remaining activity,85%
CCC(=O)N[C@H]1CC[C@@H](C(=O)N(C)c2ccc(-c3nc4ccccc4o3)cc2)C1,"cell-free assay, competition with immobilised ligand",1 µM,remaining binding,100%
Cn1cnc(Br)c1C1=CN(c2ncnc3[nH]cnc23)CCS1,"enzyme activity, inhibitor, radiometric",2 µM,inhibition,93.4%
CS(=O)(=O)NCC[C@H](NC(=O)c1cncc2c1cnn2-c1ccc(F)cc1)c1ccnc(S(C)(=O)=O)c1,"cell-free assay, competition with immobilised ligand",1 µM,remaining binding,76%
Cc1ccc(Nc2nccc(N(C)c3ccc4c(C)n(C)nc4c3)n2)cc1S(N)(=O)=O,enzyme activity,0.5 µM,remaining activity,106%
CC1=C(C#N)C(c2ccc3c(c2)c(NC(=O)c2ccccc2C)nn3C)C(C#N)=C(C)N1,"cell-free assay, competition with immobilised ligand",1 µM,remaining binding,100%
CN1CC(Oc2cnc(C#N)cc2-c2ccn3nc(NC(=O)C4CC4)cc3c2)C1,"enzyme activity, inhibitor",1 µM,inhibition,3%
COc1cc2ncnc(Nc3ccc(Oc4ccccc4)c(C)c3C)c2cc1OC,"enzyme activity, inhibitor",1 µM,inhibition,23%
Cn1cncc1C1=CN(c2ncnc3[nH]cnc23)CCS1,"enzyme activity, inhibitor, radiometric",50 nM,inhibition,12.6%
N#CCCc1ccc2c(c1)-c1[nH]c3ccc([N+](=O)[O-])cc3c1CC(=O)N2,cell-free assay,0.5 µM,remaining signal,74.9%
Cc1cnc(NC2CCOCC2)nc1-n1cnc(C(=O)NC(CN)c2cc(F)cc(Cl)c2)c1 (stereo not shown),"enzyme activity, inhibitor, radiometric",1 µM,remaining activity,59%
CNCc1ccccc1-c1csc([C@@H](C)Nc2nc(C)nc3cc(OC)c(OC)cc23)c1,"cell-free assay, competition with immobilised ligand",1 µM,remaining binding,98%
CC(C)(C)c1nc2c(s1)c1nc(N)ncc1c1ccc(NS(=O)(=O)c3c(F)cccc3F)c(F)c12,"enzyme activity, inhibitor, radiometric",1 µM,remaining activity,100%
